The text below walks through data of publication PMC7913687 (Nucleic Acids Research, 2021).

In series [1] the target is T1, TsaC (Escherichia coli, UniProt P45748).
T1 sequence (P45748 1-190): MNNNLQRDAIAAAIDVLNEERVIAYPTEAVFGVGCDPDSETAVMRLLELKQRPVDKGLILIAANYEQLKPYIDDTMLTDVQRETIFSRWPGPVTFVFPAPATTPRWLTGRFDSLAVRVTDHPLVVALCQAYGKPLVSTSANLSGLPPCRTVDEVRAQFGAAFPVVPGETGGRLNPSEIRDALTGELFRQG
Kind of series: TsaC reaction. Format: biochemical. As to conditions: named ligand as variable substrate. In short, it runs like this:
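Enzyme, with the other components and any inhibitor, preincubated 2 min at 23°C, then started with ATP. After 1 min at 23°C, injected directly onto C18 HPLC (isocratic 50 mM potassium phosphate pH 6, 1% acetonitrile). TC-AMP read by UV at 260 nm. […], measured near initial rates.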

Series [2] deals with t^6A formation by TsaC, TsaB, TsaD and TsaE. As to the kind of experiment: In vitro HPLC assay for t^6A formation, overall. Format: biochemical, Escherichia coli. As to conditions: for k cat, overall reaction: named ligand as variable substrate; for Km: read-out: Km, overall reaction, apparent, amino acid as variable substrate.
In series [3] the target is EcTsaBDE (Escherichia coli, UniProt P05852). As to the kind of experiment: Isolated second step of t^6A formation. It is filed as biochemical.
Chain of EcTsaBDE (P05852 whole entry): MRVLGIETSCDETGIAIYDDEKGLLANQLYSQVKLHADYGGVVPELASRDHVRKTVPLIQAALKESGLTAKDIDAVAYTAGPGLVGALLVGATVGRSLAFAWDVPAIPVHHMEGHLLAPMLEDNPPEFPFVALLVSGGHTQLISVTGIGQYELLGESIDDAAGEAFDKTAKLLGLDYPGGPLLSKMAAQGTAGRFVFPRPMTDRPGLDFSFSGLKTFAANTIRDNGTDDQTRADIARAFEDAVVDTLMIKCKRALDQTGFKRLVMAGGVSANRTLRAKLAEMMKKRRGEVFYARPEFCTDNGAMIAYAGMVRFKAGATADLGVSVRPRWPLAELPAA
Chain of EcTsaBDE (P76256 whole entry partner): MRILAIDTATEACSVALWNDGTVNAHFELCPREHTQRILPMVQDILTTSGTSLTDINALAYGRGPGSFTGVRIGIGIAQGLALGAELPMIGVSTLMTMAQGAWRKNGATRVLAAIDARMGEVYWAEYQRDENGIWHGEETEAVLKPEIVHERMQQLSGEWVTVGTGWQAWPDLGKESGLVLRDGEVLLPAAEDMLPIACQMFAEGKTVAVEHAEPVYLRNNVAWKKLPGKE
Series [4] relates to EcTsaBDE complex. As to conditions: read-out: Km for TsaE-catalyzed ATPase activity; cited from earlier work.
Series [5] addresses overall reaction (TsaC, TsaB, TsaD and TsaE) (Escherichia coli, UniProt P05852+P45748). Kind of series: Inhibition of t6A formation in the full TsaBCDE reaction. As to conditions: read-out: IC50 (μM) Overall reaction. It is filed as biochemical. In outline:
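Full reaction: 50 mM MOPS pH 7.5, 20 mM NaHCO3, 25 mM KCl, 1 mM ATP, L-Thr (0.6 mM per footnote; 1 mM in text), 10 μM unmodified E. coli tRNALys, 1 μM each TsaB/C/D/E. Variable test compound; ATP-started; 23 °C, 5 min; EDTA quench, G-50 desalting, nuclease P1/alkaline phosphatase digest. Isocratic C18 HPLC quantifies t6A at 260 nm. IC50 from near-initial rates.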

The subject of series [6] is Nc1ncnc2c1ncn2[C@@H]1O[C@H](COP(=O)(O)OP(=O)(O)OP(=O)(O)O)[C@@H](O)[C@H]1O. Kind of series: purified protein, by the assay type. As to conditions: pH 6.0; 23.0 °C.
Series [7] deals with C[C@@H](O)[C@H](N)C(=O)O. Kind of series: purified protein, by the assay type. As to conditions: pH 6.0; 23.0 °C.
In series [8] the target is Escherichia coli TsaBD heterodimer, preformed from fluorescently labelled His6-TsaD and unlabelled TsaB (Escherichia coli) (UniProt P05852). As to the kind of experiment: MST.
Chain of Escherichia coli TsaBD heterodimer, preformed from fluorescently labelled His6-TsaD and unlabelled TsaB (Escherichia coli) (P05852 whole entry, chain 1 of 2): as the sequence (P05852 whole entry) above
Chain of Escherichia coli TsaBD heterodimer, preformed from fluorescently labelled His6-TsaD and unlabelled TsaB (Escherichia coli) (P76256 whole entry, chain 2 of 2, further chain): as the sequence (P76256 whole entry partner) above
Series [9] concerns aspartate and ornithine transcarbamoylases. The note with it: cited from earlier work.

Chain of overall reaction (TsaC, TsaB, TsaD and TsaE) (P76256 whole entry, one chain of several): as the sequence (P76256 whole entry partner) above
Chain of overall reaction (TsaC, TsaB, TsaD and TsaE) (P05852 whole entry, one chain of several): as the sequence (P05852 whole entry) above

`C[C@@H](O)[C@H](N)C(=O)O` [L-Thr, L-threonine]: in series [1], the “K m, TsaC reaction” value is 1770 ± 260 µM and the “k cat, TsaC reaction” value stood at 0.15 ± 0.0067 s⁻¹. Further, in series [2], the “k cat, overall reaction” value is 0.007 ± 0.00033 s⁻¹ and the Km (usually the concentration of substrate that gives half-maximal velocity) came out at 590 ± 90 µM.
Turning to `Nc1ncnc2c1ncn2[C@@H]1O[C@H](COP(=O)(O)OP(=O)(O)OP(=O)(O)O)[C@@H](O)[C@H]1O` [ATP], in series [1], the “K m, TsaC reaction” value turned out to be 130 ± 10 µM and the “k cat, TsaC reaction” value was 0.132 ± 0.0033 s⁻¹. For the same compound, the “fold lower turnover of t^6A formation than ATPase activity” value in [3] was around 80 fold. Moreover, in series [3] (14 μM vs 0.64 mM), the “fold lower Km for t^6A second step than Km for ATPase activity” value turned out to be 40 fold. Moreover, the “Kis, second step with TC-AMP as substrate” value in series [3] (TC-AMP 10 μM, fit to Equation 3) is recorded as 1.8 mM. Besides, in [3] (TC-AMP 10 μM, calculated for observed substrate inhibition), the “Kis (substrate inhibition), TsaBDE reaction” value is 1800 µM. Moreover, the “k cat, TsaBDE reaction” value in series [3] (named ligand as variable substrate) was found to be 0.002 ± 0.0017 s⁻¹. Moreover, the Michaelis constant (Km) in series [4] was 640 µM. The “reduction in the Vmax (substrate inhibition)” value in series [2] (at 5 mM ATP) stood at 50%. In addition, the “reduction in the Vmax (substrate inhibition)” value in series [2] (at 10 mM ATP) is 90%. For the same compound, in series [2] (calculated for observed substrate inhibition, fit to Equation 3), the “Kis (substrate inhibition), overall reaction” value is 2200 µM. In [2], the “k cat, overall reaction” value is 0.00667 ± 0.0067 s⁻¹.
Consider `Nc1ncnc2c1ncn2[C@@H]1O[C@H](COP(=O)(O)O)[C@@H](O)[C@H]1O` [5′-AMP, adenosine 5'-monophosphate], for which the IC50 – broadly, the point on the concentration scale where inhibition reaches its midpoint – in series [5] came out at 113 ± 10 µM.
As for EcTsaC (Escherichia coli K-12), in series [6], the Km worked out at 130 ± 10 µM and the catalytic constant (kcat) – broadly, the maximal rate divided by the concentration of active sites – was determined as 0.132 ± 0.00333 s⁻¹. In [7], the Km was 1770 ± 260 µM and the kcat came out at 0.15 ± 0.00667 s⁻¹.
For “Escherichia coli TsaE (from UniProt P0AF67 1-153) (enzyme; other documents disagree on this pair)”, in series [8], the Kd (as a rule, the concentration at which binding is half-saturated) came out at 2.2 µM.
On to `Nc1ncnc2c1ncn2[C@@H]1O[C@H](COP(=O)(O)OC(=O)N[C@@H](CO)C(=O)O)[C@@H](O)[C@H]1O` [SC-AMP, serine analog of TC-AMP (L-serylcarbamoyl-adenylate)], for which the IC50 in series [5] is 9.3 ± 1.2 µM.
In the case of `NC(=O)OP(=O)(O)O` [CP, carbamoyl phosphate], the Michaelis constant (Km) in [9] was 4 to 10 µM.
On to `Nc1ncnc2c1ncn2[C@@H]1O[C@H](COP(=O)(O)OP(=O)(O)O)[C@@H](O)[C@H]1O` [5′-ADP, adenosine 5'-diphosphate], for which the IC50 in [5] was determined as 160 ± 20 µM.
Turning to `CCC(O)[C@H](N)C(=O)O` (mixture of isomers) [hNV, (±)-3-hydroxynorvaline], the Km in series [2] was 500 µM.
